# Test results from ChEMBL document CHEMBL3272032, “Antifolate studies. Activities of 40 potential antimalarial compounds against sensitive and chlorguanide triazine resistant strains of folate-requiring bacteria and Escherichia coli” (J Med Chem, 1977).
# Activity calls are given as the source filed them. The rule behind the calls is not given here.
# Experiments:
# Plasmodium berghei [1] = experiment: Antimalarial activity against Plasmodium berghei infected in sc dosed mouse assessed as dose required to survivors for period of 60 days; type: functional
# Summary of the method: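 Mice infected with a blood-induced P. berghei inoculum were given one subcutaneous dose in peanut oil. Survivors at 60 days counted as cured. The minimum curative dose is the lowest dose that cured any mouse.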
# Lacticaseibacillus casei [2] = experiment: Antibacterial activity against chlorguanide triazine-resistant Lactobacillus casei ATCC 7469 assessed as reduction in growth; type: functional, organism-based
# Summary of the method: (§1)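 Folate-requiring strains grown in medium with folic acid, 0.002 µg/ml for S. faecium and 0.001 µg/ml for L. casei; P. cerevisiae given folinic acid, 0.001 µg/ml. Resistant substrains came from serial transfer in rising chlorguanide triazine, and the most resistant were used. Compounds tested up to 1000 µg/ml, or 100 µg/ml when supply was limited. Growth read as Klett turbidity; IC50 is the µM concentration giving 50% growth inhibition.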
# Lacticaseibacillus casei [3] = experiment: Antibacterial activity against chlorguanide triazine-resistant Lactobacillus casei ATCC 7469 assessed as reduction in growth in presence of 0.001 ug/ml folic acid; type: functional, organism-based; summary of the method: as §1
# Plasmodium berghei [4] = experiment: Antimalarial activity against Plasmodium berghei infected in sc dosed mouse assessed as active dose required to increase of 100% in mean survival time; type: functional; conditions: read-out: MED
# Summary of the method: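 Mice received a standard blood-induced P. berghei inoculum and were then treated with one subcutaneous dose of compound suspended in peanut oil. The minimum active dose is the lowest dose that raised mean survival time by 100%.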
# Enterococcus faecium [5] = experiment: Antibacterial activity against chlorguanide triazine-resistant Streptococcus faecium ATCC 8043 assessed as reduction in growth in presence of 0.002 ug/ml folic acid; type: functional, organism-based; summary of the method: as §1
# Lacticaseibacillus casei [6] = experiment: Antibacterial activity against sensitive Lactobacillus casei ATCC 7469 assessed as reduction in growth in presence of 0.001 ug/ml folic acid; type: functional, organism-based
# Summary of the method: (§2)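 Folate-requiring strains in the medium of the earlier assay method. Folic acid was 0.002 μg/ml for S. faecium and 0.001 μg/ml for L. casei. Turbidity read on a Klett-Summerson colorimeter. IC50 is the micromolar concentration reducing growth to 50% of control. Top concentration was 1000 μg/ml, or 100 μg/ml if supply was limited.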
# Enterococcus faecium [7] = experiment: Antibacterial activity against chlorguanide triazine-resistant Streptococcus faecium ATCC 8043 assessed as reduction in growth; type: functional, organism-based; summary of the method: as §1
# Enterococcus faecium [8] = experiment: Antibacterial activity against sensitive Streptococcus faecium ATCC 8043 assessed as reduction in growth in presence of 0.002 ug/ml folic acid; type: functional, organism-based; summary of the method: as §2
# Enterococcus faecium [9] = experiment: Fold increase in resistance, ratio of IC50 for chlorguanide triazine-resistant Streptococcus faecium ATCC 8043 to IC50 for sensitive Streptococcus faecium ATCC 8043; type: functional
# Summary of the method: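 Resistant S. faecium substrain raised by serial transfer in increasing chlorguanide triazine. IC50 (µM, 50% growth inhibition by turbidity) was found for resistant and parent strains in folic acid (0.002 µg/ml) medium. Fold increase taken as IC50 resistant / IC50 sensitive.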
# Escherichia coli [10] = experiment: Antibacterial activity against sensitive Escherichia coli ATCC 10536 assessed as reduction in growth; type: functional, organism-based
# Summary of the method: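 Growth inhibition in Sahyun et al. medium plus 0.6% acid-hydrolyzed casein. Growth read as turbidity on a Klett-Summerson photoelectric colorimeter. IC50 is the micromolar concentration giving 50% growth inhibition. Top concentration was 1000 μg/ml, or 100 μg/ml when compound was limited.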
# Lacticaseibacillus casei [11] = experiment: Antibacterial activity against sensitive Lactobacillus casei ATCC 7469 assessed as reduction; type: functional, organism-based; summary of the method: as §1
# Enterococcus faecium [12] = experiment: Antibacterial activity against sensitive Streptococcus faecium ATCC 8043 assessed as reduction in growth; type: functional, organism-based; summary of the method: as §1
# Lacticaseibacillus casei [13] = experiment: Fold increase in resistance, ratio of IC50 for chlorguanide triazine-resistant Lactobacillus casei ATCC 7469 to IC50 for sensitive Lactobacillus casei ATCC 7469; type: functional
# Summary of the method: (§3)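 Resistant substrains were made by serial transfer in rising concentrations of cycloguanil, and the most resistant isolate of each organism was used. Both strains were assayed turbidimetrically under identical conditions. FIR = IC50 of the resistant strain divided by IC50 of the sensitive parent.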
# [14] = Antibacterial activity against sensitive Pediococcus cerevisiae ATCC 808 assessed as reduction; type: functional
# Summary of the method: (§4)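 P. cerevisiae grown with folinic acid at 0.001 μg/ml in the earlier-described medium. Turbidity read on a Klett-Summerson colorimeter. IC50 is the micromolar concentration reducing growth to 50% of control. Top concentration was 1000 μg/ml, or 100 μg/ml when supply was limited.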
# [15] = Antibacterial activity against chlorguanide triazine-resistant Pediococcus cerevisiae ATCC 808 assessed as reduction in growth; type: functional; summary of the method: as §1
# Pediococcus [16] = experiment: Antibacterial activity against sensitive Pediococcus cerevisiae ATCC 808 assessed as reduction in growth in presence of 0.001 ug/ml folinic acid; type: functional; summary of the method: as §4
# Pediococcus [17] = experiment: Fold increase in resistance, ratio of IC50 for chlorguanide triazine-resistant Pediococcus cerevisiae ATCC 808 to IC50 for sensitive Pediococcus cerevisiae ATCC 808; type: functional; summary of the method: as §3
# Escherichia coli [18] = experiment: Antibacterial activity against sensitive Escherichia coli ATCC 10536 assessed as reduction in growth in presence of p-aminobenzoic acid; type: functional, organism-based
# Summary of the method: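 Reversal test. Drug inhibition was challenged with PABA in Sahyun et al. medium plus 0.6% acid-hydrolyzed casein. Growth read as turbidity on a Klett-Summerson colorimeter. Scored as reversal or nonreversal of the drug inhibition.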
SMILES,MCD (Plasmodium berghei [1]) [mg/kg],IC50 (Lacticaseibacillus casei [2]) [µM],inhibition (Lacticaseibacillus casei [3]),minimal effective dose (Plasmodium berghei [4]) [mg/kg],inhibition (Enterococcus faecium [5]),inhibition (Lacticaseibacillus casei [6]),IC50 (Enterococcus faecium [7]) [µM],inhibition (Enterococcus faecium [8]),Ratio IC50 (Enterococcus faecium [9]),IC50 (Escherichia coli [10]) [µM],IC50 (Lacticaseibacillus casei [11]) [µM],IC50 (Enterococcus faecium [12]) [µM],Ratio IC50 (Lacticaseibacillus casei [13]),IC50 [14] [µM],IC50 [15] [µM],inhibition (Pediococcus [16]),Ratio IC50 (Pediococcus [17]),inhibition (Escherichia coli [18])
O=C(NO)c1ccc(C(=O)NO)cc1,640,3000,Active,320,Active,Active,> 5000,Active,3,> 5000,2600,1700,1,> 5000,–,–,–,–
CCc1ccc(N2C(N)=NC(N)=NC2(C)C)cc1,>640,291,inactive,320,–,inactive,> 350,inactive,>9700,1900,27.3,0.036,11,42.6,> 355,inactive,>8,Active
Nc1nc(=O)c2c([nH]1)NCC(CCNc1ccc(C(=O)[O-])cc1)N2.[Na+] (configuration not stated),>640,0.2,inactive,> 640,inactive,inactive,7.2,inactive,800,–,6,0.009,0.03,> 2900,–,–,–,–
COc1cc(NC(C)CCCN)c2ncccc2c1 (configuration not stated) [PRIMAQUINE],160,1300,–,40,–,Active,3000,Active,3,–,630,1200,2,580,540,Active,1,–
CCN(CC)CCNc1nc(C(Cl)(Cl)Cl)nc2cc(Cl)ccc12,320,8,–,160,–,Active,67,Active,0.9,50,30,76,0.27,32,35,Active,1,Active
COc1nccnc1NS(=O)(=O)c1ccc(N)cc1 [SULFALENE],160,8200,–,40,–,–,> 3600,–,–,13.5,8200,> 3600,1,> 3600,–,–,–,inactive
Nc1nc(N)c2c(ccc3cc(Br)ccc32)n1,>640,0.06,inactive,640,inactive,inactive,0.7,inactive,117,4.8,1,0.006,0.06,0.04,0.3,inactive,7.5,Active
Nc1ccc(S(=O)(=O)Nc2nccs2)cc1 [SULFATHIAZOLE],160,> 3900,–,40,–,–,> 3900,–,–,7.8,> 3900,> 3900,–,> 3900,–,–,–,inactive
Nc1ccc(S(=O)(=O)Nc2ncccn2)cc1 [SULFADIAZINE],640,> 4000,–,160,–,–,> 4000,–,–,12,> 4000,> 4000,–,> 4000,–,–,–,inactive
Cc1ccccc1-c1nc2c(N)nc(N)nc2nc1N,320,1.9,–,40,–,inactive,124,inactive,113,209,68,1.1,0.03,8.5,44,inactive,5,Active
CC1(C)N=C(N)N=C(N)N1OCc1ccc(Cl)c(Cl)c1 [CLOCIGUANIL],20,3.1,–,2.5,–,inactive,3.4,inactive,3800,7,0.057,0.0009,54,0.14,8.2,inactive,59,Active
CCN(CC)CCNc1nc(Nc2ccc(Cl)c(Cl)c2)nc2ccccc12,–,5,–,–,–,Active,61,Active,2,11,12,31,0.4,6.5,8.2,Active,1,Active
CCOC(=O)c1cnc(S)nc1O,320,574,–,40,–,Active,> 5000,–,–,> 5000,3000,> 5000,0.19,> 5000,–,–,–,–
NC1(C(=O)O)CCCC1 [CYCLOLEUCINE],>640,> 7700,–,> 640,–,–,> 7700,–,–,> 7700,> 7700,> 7700,–,> 7700,–,–,–,–
CCN(CC)CCCC(C)Nc1ccnc2cc(Cl)ccc12 (configuration not stated) [CHLOROQUINE],80,6000,–,20,–,Active,7500,Active,1,–,6400,6600,1,2500,2500,Active,1,–
Nc1ccc(S(=O)(=O)c2ccc(N)cc2)cc1 [DAPSONE],40,75,–,20,–,Active,> 4000,–,–,137,314,> 4000,0.24,105,> 400,Active,>4,inactive
